Assay results pooled from the literature.
Protocols differ between the studies behind these lines.
Cell line: MDA-MB-468
Effect on: cell growth or viability

Structure (SMILES)	assay	conditions	IC50 [µM]
CC1=CC(=C(c2ccc(N)c(C)c2)c2ccc(N)c(C)c2)C=CC1=N	MTT		3.1
O=S(=O)(NN=Cc1cn(CCN2CCOCC2)c2ccccc12)c1ccc(-c2ccccc2)cc1	MTT	48 h	32
Cc1cc(NS(=O)(=O)c2ccc(NC(=O)COc3ccc(C(C)(C)c4ccccc4)cc3)cc2)nc(C)n1	MTT	72 h	34.9
O=S(=O)(NN=Cc1cn(CCN2CCOCC2)c2ccccc12)c1ccc2ccccc2c1	MTT	48 h	53.4
COc1cc(/C=C2\SC(=O)NC2=O)ccc1OCc1ccc(Cl)cc1Cl	MTT	72 h	64.1
Oc1ccc(N=Nc2ccccc2)c2ccccc12	MTT		4.9
COc1ccc(Br)cc1/C=C/C(=O)c1ccc(NC(C)=O)cc1	MTT	48 h	2.4
Oc1ccc(/C=C/c2cc(O)cc3c2C(c2cc(O)cc(O)c2)C(c2ccc(O)c(O)c2)O3)cc1 (centres unmarked)	MTT		18
CC(C)(C)c1ccc(S(=O)(=O)NN=Cc2cn(CCN3CCOCC3)c3ccccc23)cc1	MTT	48 h	29.6
COc1ccc(/C=C/C(=O)c2cc(Br)ccc(=O)c2O)cc1	MTT	48 h	6.3
COc1ccccc1N=Nc1c(O)ccc2ccccc12	MTT		21
O=C(/C=C/c1ccccc1)c1ccccc1	resazurin	72 h	> 50
Cc1ccccc1Sc1cc2ccccc2c2ccccc12	MTT		29
CC(=O)Nc1nc(C)c(-c2csc(Nc3ccccc3)n2)s1	MTT	48 h	12.1
O=S(=O)(NN=Cc1cn(CCN2CCOCC2)c2ccccc12)c1cccc2ncccc12	MTT	48 h	32.2
O=C(CSc1nc2ccc(N=Cc3ccc(Sc4nnnn4-c4ccccc4)o3)cc2s1)N1CCOCC1	MTT	48 h	26.9
O=[N+]([O-])c1ccc(S(=O)(=O)NN=Cc2cn(CCN3CCOCC3)c3ccccc23)cc1	MTT	48 h	37.1
CN(C)c1ccc(/C=C/c2ccnc3ccc4ccccc4c23)cc1	MTT		0.12
COc1ccc(S(=O)(=O)NN=Cc2cn(CCN3CCOCC3)c3ccccc23)cc1	MTT	48 h	43.3
CCN1CCN(Cc2ccc(Nc3ncc(F)c(-c4cc(F)c5nc(C)n(C(C)C)c5c4)n3)nc2)CC1	CCK-8		0.711
